Data from the EternaBench riboswitch data.

Tested on: MS2 coat protein
Assay: apparent Kd, MS2 coat protein; higher = weaker binding; RNA-MaP array
Method in brief: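 Apparent Kd is the median of per-cluster binding-curve fits for designed RNAs transcribed from sequenced DNA templates on an Illumina sequencing chip. The RNAs were incubated at room temperature with fluorescently labeled MS2 coat protein at 1.5 nM to 3 μM, with or without input ligand, and designs measured on fewer than 10 clusters were excluded.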

[1] = designed as: OFF switch for flavin mononucleotide, no ligand
[2] = ligand present: flavin mononucleotide, designed as: OFF switch for flavin mononucleotide
[3] = designed as: ON switch for flavin mononucleotide, no ligand
[4] = ligand present: flavin mononucleotide, designed as: ON switch for flavin mononucleotide
[5] = designed as: OFF switch for tryptophan, no ligand
[6] = ligand present: tryptophan, designed as: OFF switch for tryptophan

| Sequence | apparent Kd [1] [nM] | apparent Kd [2] [nM] | apparent Kd [3] [nM] | apparent Kd [4] [nM] | other results |
| --- | --- | --- | --- | --- | --- |
| GUAUGGAUAUUCUCACGCUACAUGAGGAUCACCCAUGUUCUAAGAAGGCGGCGAGGUAGAGCAUCCGAGGAUAUUAGAACUCAG | 21.1 | 76 | – | – | – |
| GAUUACGGUCUAGGAUAUUGAUUGGCACAUGAGGAUCACCCAUGUCUGUGAGAUCAGCAUACAAGCAAGAAGGAGAUGCGGUCU | 10.6 | 10.9 | – | – | – |
| CGACUAACGUGAGGAUAUAGUCCGGAAAGACAUUUUCGUCAAGACAUGAGGAUCACCCAUGUCCUCUAGAAGGCACUCGGAACA | – | – | 45.1 | 30.5 | – |
| UAGACGCACAAACAUGAGGAUCACCCAUGUGUACAGACGCUGCAGGAUAUCCUCUGAAGUUAGUAGGAGAAGGGCAAACAACCU | – | – | 44.5 | 27.3 | – |
| ACAUGAGGAUCACCCAUGUAAUAUAUAAAGACUAAAACUAGUUAGGAUAUAUCACAUGUACAGGGAUAGAAGGAACUAGUCUGC | – | – | 7.15 | 5.84 | – |
| GGUCCCGUAGGAUAUUGCUCAUUGUACAUGAGGAUCACCCAUGUGACUACACUGCACUGGCAAGAAGGACGUUGAU | 83.2 | 50.2 | – | – | – |
| UCUAAAAUCGGAGGAUAUUACGAAGACAUGAGGAUCACCCAUGUAGUGGAACACAUAAGUCGCUCUAAGAAGGCCGCAAUUGAC | 29.5 | 34.6 | – | – | – |
| UAGGAACAUGAGGAUCACCCAUGUUAGGAUAUCGAGGUAUGGAUUAUCAUGCUGUAAGCGAGAAGGAACGUGUG | 30.8 | 29.6 | – | – | – |
| ACAACUCUCACAGGAUAUUGACAUGAGGAUCACCCAUGUAAUCCAGGGCGAACAUAGGACUGACACAAGAAGGGUGACACCAUC | – | – | 20.1 | 16.1 | – |
| UAUUGAAUCCUCCCGACAUGAGGAUCACCCAUGUUACCUGCGCAGGAUAUCGUAUGUAUACCCGGCGAGAAGGGCGCUAGCGAG | 213 | 160 | – | – | – |
| CGGUGAUUCGUAGGAUAUGUAUGAAGCUAGAGAACAGAAGGACGUCGCUACAAAAUUCAAAAUUACAUGAGGAUCACCCAUGUA | – | – | 25.2 | 16.4 | – |
| UAUUUAUCUAUUGUGACAAACAUGAGGAUCACCCAUGUAUACAGAAGGCAUUACCGAAUCUCGGAUGAGGAUAUGUUAUGGAGU | 14 | 33.9 | – | – | – |
| CCUCCUCAUCGAGGAUAUUGGGUCUGACCUCCAUUUAGACAUGAGGAUCACCCAUGUAAAGUGUCCAAGAAGGCGAUACCGGGA | – | – | 817 | 648 | – |
| AGACCAUCCUUAGGAUAUGGCUAUCUUAUCAAGCCAGAAGGAAGGGCCUCAUCUAACAUGAGGAUCACCCAUGUGCGCAAGUUU | 81.3 | 51.9 | – | – | – |
| AUUCAAAUAACAGGAUAUGACAUAAACUACGAAUCAGAAGGGUUACAUAAAUCAACAUGAGGAUCACCCAUGUAUACUCCACAA | – | – | 17.5 | 11.7 | – |
| GUGUACAUGAGGAUCACCCAUGUGAGAGCCACAUAGGGCCAGAAGGAUAUCUAUACUACCGCGUCAGAGAAGGUCUGUUGAUUU | – | – | 33.2 | 24.9 | – |
| GAGCACUUAGGAUAUUGGUUGACACACAUGAGGAUCACCCAUGUGAUUCCUGCCUUUAACCAAGAAGGAAGAGUAU | 14.7 | 13.5 | – | – | – |
| UUGCUCCAUCAGAAGGUCUACGCACAUGAGGAUCACCCAUGUUCUGGAAUCAUCUUGUGUGCCAAGAAGGAUAUGACUUCAAGU | 545 | 363 | – | – | – |
| GUAAGCAAGCAAGGAUAUGAUAUAAAUUCGAUAUCAGAAGGUGCCUUUCCUAGUCGAAUACAUGAGGAUCACCCAUGUCAGCAA | – | – | 25.6 | 18 | – |
| CCGCUCGGGACAUGAGGAUCACCCAUGUUACCUUGCCGUGAGAGAAGGGACACGGCCAGCUCAUGUCAGGAUAUCUCAGCGUAU | – | – | 48.3 | 12.4 | – |
| UGCCUAAAGUCGGCCGCCACUGAUGGUAUCCUCUCCUCGAGGUCACACAUGAGGAUCACCCAUGUCAGGACCGGGACUAGUGAGA | – | – | – | – | apparent Kd [5]: 7.89 nM; apparent Kd [6]: 10.4 nM |
| AAACUCCGCAAGAAGGGUAUUCAAUGAAGUUGUACAGGAUAUUGGCGCAGACAUGAGGAUCACCCAUGUAAGUUCUUCAUGGUU | 125 | 120 | – | – | – |
| CGUAUAGCAGGAUAUACAUGAGGAUCACCCAUGUUUUUCGUUGUGUGGUGCCAAGCGUGUAGAAGGGCUUCCUC | 52.4 | 56.8 | – | – | – |
| GAGAGGCGCUAGAAGGCACGCGUUCGGAUUGAGUGAGGAUAUAGUCCUCUGCCACAUGAGGAUCACCCAUGUAGUUUGAUAGAG | – | – | 6.28 | 6.12 | – |

| Sequence | apparent Kd [1] [nM] | apparent Kd [2] [nM] | apparent Kd [3] [nM] | apparent Kd [4] [nM] | other results |
| --- | --- | --- | --- | --- | --- |
| GCCUAGGGUCAAGGAUAUCACCCAGUGGUCCGUACAUGAGGAUCACCCAUGUCACCGGGAACGGGUGAGAAGGUGAAAAGUCGA | – | – | 13.9 | 9.93 | – |
| UGUAUAGCGGCAGGAUAUGAGAGUGUAGGUGCUUCAGAAGGGCCAUGUGACGCUUUAAAUGGGACACAUGAGGAUCACCCAUGU | 18 | 13.5 | – | – | – |
| CGGGACAUGAGGAUCACCCAUGUACGAUCCCGAGGACCGGUACGGCCGCCACUCGCUAGCGUUGAGUCGCGACUUUCAUAACUAA | – | – | – | – | apparent Kd (designed as: ON switch for tryptophan, no ligand): 74.4 nM; apparent Kd (ligand present: tryptophan, designed as: ON switch for tryptophan): 43.3 nM |
| UGGUUUGUCCAUACAUGAGGAUCACCCAUGUAACACUGGCCCAGAAGGCGAAAAUGGCAGCCAGUCGAGGAUAUGGGCUGUAUG | – | – | 59.7 | 26.6 | – |
| UCGAGUAAGGAGAAGGACUAAUGGACUCACAAAGUAGGAUAUCCUGAACAUGAGGAUCACCCAUGUUGAUGUAACAUGUACUGG | – | – | 118 | 80.1 | – |
| GCUACACAGGACCGUACUAAGGAUUCGCCUCGAGGACCGGUACGGCCGCCACUCGUUGCGCGACAUGAGGAUCACCCAUGUGUUC | – | – | – | – | apparent Kd [5]: 46 nM; apparent Kd [6]: 36.7 nM |
| CUUUACAUAUGUAUGUGGGUUACAUGAGGAUCACCCAUGUGAAGAAGGCUCACCUCAAGCGCAAGAGAGGAUAUUCACGGGUCC | 60.8 | 104 | – | – | – |
| GGGCGUGGAGUAGGAUAUCCUGUAUACAUGAGGAUCACCCAUGUACAUAUCUAGUAUUACCGUUUGGAGAAGGACUGUUGGGCU | – | – | 11.5 | 9.71 | – |
| CAUCGUCGGUCGGCCGCCACUACUGGACAUGAGGAUCACCCAUGUGGCCCGCUGUAUUAACCGCGUAGGACCGGGACGGGAGGUA | – | – | – | – | apparent Kd [5]: 30 nM; apparent Kd [6]: 32.9 nM |
| AAAGAAAGAGUGAGGAUAUGAUAUAAACAAAAGUAACAGAAGGCACAUGAGGAUCACCCAUGUGACUAUAGAAU | 6.08 | 5.62 | – | – | – |
| AGGCAACAUGAGGAUCACCCAUGUCAGGAUAUAGUAAACACAAAUACGAGAAAUAUAACUAGAAGGGACAUAAU | 16.6 | 18.5 | – | – | – |
| UAAGAUUCUGUAGGAUAUCAAAUACAUGAGGAUCACCCAUGUAACCUGAUUUCUGAUCCUCAGUGUGAGAAGGACAAUUAAGCC | 22.1 | 21.2 | – | – | – |
| AAUAUGUAAGGAUAUACUGAAAUAAUAAUAAUAAUAAAUGAGUAGAAGGAACAUGAGGAUCACCCAUGUGAAAC | 8.71 | 8.07 | – | – | – |
| UUGAUCUCGUAGAAGGGAGAGAUUGAGGGCUUCUCAGGAUAUACGAAUCCUCUGUGGCUAUGUUACAUGAGGAUCACCCAUGUC | 791 | 355 | – | – | – |
| UGAAAACCGUCAUAAACAAACAUGAGGAUCACCCAUGUAGCUAAGGAUAUUGACAAACAAAGACUCAAGAAGGUAGAACCUACA | 7.99 | 7.26 | – | – | – |
| AUCUUUGUAGGAUAUCCUGAGGCAAACAUGAGGAUCACCCAUGUCCCAAGAAUGACUAAAGGAGAAGGACACUCGG | 20.6 | 20.7 | – | – | – |
| UUAUAGGAAGGAUAUACAUGAGGAUCACCCAUGUUCAAACCAACGCACUAUCAUAAAUGUAGAAGGACCAACCC | 11.9 | 10.1 | – | – | – |
| GAUUUGUGAGGAUAUCAUUAGAAACAAGUAUGAGGCGAAAGUGAGAAGGCACAUGAGGAUCACCCAUGUUGGAA | 15 | 15.7 | – | – | – |
| AUGGGUACCACAGGAUAUUAGUAACACAUGAGGAUCACCCAUGUUUUACCGCUUGAAGCUUAGACUAAGAAGGGUGGCUUAGAA | – | – | 55.1 | 23.9 | – |
| CAUUGAGCAGCUGAUACCAGUGCCUGAACUUACAUGAGGAUCACCCAUGUAUGCCCAAAACACCCUUGGCAGCAGAGGAAGAUCG | – | – | – | – | apparent Kd (designed as: ON switch for theophylline, no ligand): 14.5 nM; apparent Kd (ligand present: theophylline, designed as: ON switch for theophylline): 13.9 nM |
| CUAGAACAUGAGGAUCACCCAUGUCAGGAUAUUCUUGGAUGCAUCCAAGCGAAAACAAGAAGAAGGGACGUAUA | 10.8 | 10.4 | – | – | – |
| UACUGCAAACAGAAGGUUGGAAGUCGGUUCUCCAAAGGAUAUGUACAUGAGGAUCACCCAUGUGCGCAAAUCGCACAGAGGAGG | 14.6 | 36.9 | – | – | – |
| AGCCAAUAAGGAUAUACAUUUAGAGAUCAUCGUACAAAGUAACAUGAGGAUCACCCAUGUAGAAGGUAUGCAGC | 10.2 | 11.3 | – | – | – |
